The list is not random: actives were taken first. Their share in the collection is about 2.6%.
Rce1 inh – inhibitors of yeast Ras-converting enzyme; Q03530; yeast membranes, quenched prenylated peptide cleavage fluorescence; calls only; 290,000 tested, 0.27% active;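 active = fall in fluorescence gain of 50% or more versus controls, with final raw signal at or below 3038400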;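 note: plate controls were neutral control wells for no effect and wells lacking membranes for full effect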
Target sequence (Q03530 whole entry, looked up): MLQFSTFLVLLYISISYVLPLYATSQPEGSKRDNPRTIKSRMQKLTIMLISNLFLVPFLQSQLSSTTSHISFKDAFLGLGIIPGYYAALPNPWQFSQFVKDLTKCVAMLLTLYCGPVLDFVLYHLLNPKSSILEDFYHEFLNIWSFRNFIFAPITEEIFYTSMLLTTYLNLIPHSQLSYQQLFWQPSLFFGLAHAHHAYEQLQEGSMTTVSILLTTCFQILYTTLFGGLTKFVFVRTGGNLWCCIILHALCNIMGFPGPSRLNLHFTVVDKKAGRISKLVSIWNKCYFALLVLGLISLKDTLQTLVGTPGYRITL
TAAR1 ag – agonists of human TAAR1; Q96RJ0; CHO RD-HGA16 TAAR1, Fluo-8 calcium fluorescence; vehicle wells 0%, saturating PEA agonist 100%; activation, % at 3 µM; 360,000 tested, 0.99% active;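 active = activation above the mean activation of all test compounds in the run plus 3 SD, cut at about 38% in these data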
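Assay system: CHO-derived RD-HGA16 cells with stable Gα16 and human TAAR1; timing: 17-24 h seeding, 75 min 37 °C dye, 30 min RT; read-out: % activation from peak over basal fluorescence ratio, DMSO-to-PEA scaled; measured by: kinetic Fluo-8 calcium fluorescence; benchmarks: low control DMSO, high control PEA (EC100); doses: 3 µM single concentration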
Platelet DG rel – platelet dense granule release activity; human platelet-rich plasma, SFLLRN dense granule ATP release, luminescence; inhibition, %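 (compounds screened at 7.5 µM in platelet-rich plasma)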; 300,000 tested, 0.22% active;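 active = mean replicate score, as percent of positive control, at or above 50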
VLA-4 inh – inhibition in a human VLA-4 binding assay | P13612 | VLA-4 expressing cells, ligand binding flow cytometry | inhibition, % (about 7 µM as worked out from the volumes in the protocol) | 330,000 tested, 0.2% active | AID 2557; in the data active = inhibition above about 50%
TAAR1 antag – human TAAR1 antagonism; Q96RJ0; CHO RD-HGA16 TAAR1, Fluo-8 calcium fluorescence, antagonist; inhibition, % at 3 µM; 360,000 tested, 1.5% active; AID 624466;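 active = inhibition above a per-plate cutoff, the mean inhibition of test compounds on that plate plus 3 SD, cut at about 49% in these data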;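 note: 0% = DMSO plus EC80 beta-PEA response and 100% = DMSO alone without agonist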
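Test system – hTAAR1-expressing CHO RD-HGA16 cells, Gα16-coupled · Reagent – β-PEA at EC80 concentration, post-compound challenge · Compound dosing – 3 µM, single point · Timing – 140 s kinetic read after compound, 140 s after agonist · Detection – Fluo-8 intracellular calcium dye fluorescence, real-time kinetic reads · Control set – DMSO and EC80 PEA controls · Repeats – n of 1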
TAAR1 ag confirm – confirmation of human TAAR1 agonists; AID 651783; activation, % at 3 µM; 2,400 tested, 82% active; CHO RD-HGA16 TAAR1, Fluo-8 calcium fluorescence; scaled: DMSO 0%, maximal phenethylamine 100%; shares compounds with TAAR1 ag;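 active = activation above a cutoff set at the run's mean compound activation plus 3 SD, cut at about 39% in these data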
Ga16 ag counter – nonselective agonist in parental cells, TAAR1 agonist counter-screen | shares compounds with TAAR1 ag | CHO-Ga16 parental, Fluo-8 calcium fluorescence; normalized to maximal ATP response, DMSO zero | activation, % at 3 µM | 2,400 tested, 50% active | AID 651787;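 active = activation above the run cutoff, the mean activation over all tested wells plus 3 SD, cut at about 12% in these data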;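 note: 0% = DMSO wells and 100% = maximal ATP response on the peak over basal ratio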
TAAR1 desens – TAAR1 response desensitization, agonist counter-screen; 2,400 tested, 46% active; shares compounds with TAAR1 ag; inhibition, % at 3 µM; AID 651951; CHO RD-HGA16 hTAAR1, Fluo-8 calcium, beta-PEA response inhibition;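 active = inhibition above the run cutoff, the mean inhibition of all test compounds plus 3 SD, cut at about 49% in these data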;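 note: beta-PEA stimulus applied at its EC80; loss of beta-PEA calcium signal after compound pretreatment read as receptor desensitization; 0% = DMSO with beta-PEA at EC80 and 100% = DMSO alone without agonist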
Ga16 antag count – nonselective Ga16 antagonism, counter-screen; CHO-Ga16 ATP-induced calcium, Fluo-8 fluorescence; inhibition, % at 3 µM; shares compounds with TAAR1 ag; 2,400 tested, 39% active;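 active = inhibition above the plate's mean compound inhibition plus 3 SD, computed per plate, cut at about 22% in these data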;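 note: 0% = EC80 ATP with DMSO and 100% = DMSO wells without ATP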
* hit, by the source's call; i = inactive; nt = not tested or not shown.

SMILES	Rce1 inh	TAAR1 ag	Platelet DG rel	VLA-4 inh	TAAR1 antag	TAAR1 ag confirm	Ga16 ag counter	TAAR1 desens	Ga16 antag count
CCOC(=O)c1c(CSC(=N)N)n(-c2ccc(C)cc2)c2cc(Br)c(OC(C)=O)cc12	i	63*	6	-11	15	92*	59*	66*	52*
CCCCCCCCCCOC(=O)Cn1c(COc2ccccc2OC)[n+](C)c2ccccc21	i	66*	7	6	90*	79*	91*	94*	100*
O=C(N=Nc1c(O)[nH]c2ccccc12)c1cc(-c2cccs2)[nH]n1	i	6	1	-14	32	nt	nt	nt	nt
Cc1cscc1-c1nc(NCC2CC2)nc2ccsc12	nt	3	nt	nt	-11	nt	nt	nt	nt
COc1ccc(CC(=O)NC(=S)Nc2cccc(C)c2)cc1	i	82*	6	-3	49*	71*	50*	52*	45*
NC(CCc1ccccc1)c1csc(Nc2ccc(C(F)(F)F)cn2)n1 (stereo not drawn)	nt	56*	nt	nt	21	40*	25*	40	36*
Cc1ccccc1C(=O)NNC(=S)NC(=O)c1ccc(Cl)cc1Cl	i	181*	-5	5	109*	132*	103*	104*	81*
COC(=O)c1cc(-c2ccccc2)n(CCN)c1C	i	46*	0	20	29	51*	0	26	-1
O=[N+]([O-])c1cc2c(cc1Br)-c1ccccc1C2	nt	-1	nt	nt	21	nt	nt	nt	nt
OC(COc1ccc(CNCCc2ccccc2F)cc1)CN1CCCCC1 (stereo not drawn)	i	nt	16	14	nt	nt	2	nt	4
O=c1[nH]cc(NCCc2ccccc2)c(=O)[nH]1	i	nt	0	4	nt	nt	0	nt	16
O=C(NCc1ccccc1)c1ccc(NC(=O)C2CCC2)cc1	nt	6	nt	nt	6	nt	nt	nt	nt
CN(CC(=O)Nc1cccc(F)c1)C(=O)c1cn(-c2ccccc2)nc1-c1ccccc1	i	1	0	4	41	nt	nt	nt	nt
O=C1C(Cl)=C(NCCCN2CCOCC2)C(=O)N1CCc1ccccc1	i	7	4	14	-1	nt	nt	nt	nt
O=c1cnnc(Nc2cccc(F)c2)[nH]1	i	64*	0	5	37	74*	0	48	12
COc1ccc(C)cc1NC(=O)c1cc(C2CC2)nc2c1c(C)nn2C1CCS(=O)(=O)C1 (stereo not drawn)	nt	2	nt	nt	25	nt	nt	nt	nt
COCCOC(=O)c1c(C)nc(SCC(=O)Nc2ccc(C)cc2)c(C#N)c1-c1ccco1	nt	5	0	14	10	nt	nt	nt	nt
Cc1cccc2cc(C#N)c(N3CCN(C)CC3)nc12	i	67*	-1	7	1	76*	1	45	6
O=C1c2ccc([N+](=O)[O-])cc2C(=O)N1Cc1cccnc1	i	6	-8	6	-20	nt	nt	nt	nt
CCN(CC)S(=O)(=O)c1cccc(NC(=O)COc2ccc(C#N)cc2OC)c1	i	11	-5	3	5	nt	nt	nt	nt
CCC(C)(C)NC(=O)CN(C(=O)CNS(=O)(=O)c1ccc(C)cc1)c1ccc2c(c1)OCCO2	i	52*	-3	-1	-13	82*	26*	12	8
O=C(COC(=O)c1ccc(O)cc1O)NC(=O)Cc1ccccc1	nt	143*	nt	nt	61*	134*	71*	88*	42*
O=S(=O)(Nc1cccnc1)c1ccc(C2CCCCC2)cc1	i	56*	-2	-6	24	71*	28*	48	31*
Cc1cc(N/N=C/c2ccccc2O)c2ccccc2n1	i	nt	-13	2	nt	nt	3	nt	13

Assay outcomes deposited in PubChem by several laboratories.
